# Laboratory results: the array DNA melting data of Ke et al. (doi:10.1101/2024.01.08.574731)
# How the values were obtained:
# [1] = melting temperature; fluorescence melt of hairpins on a sequencing array, two-state fit, raised by 9.35 °C to match UV melts; conditions: sodium 0.088 M
# Summary of the method: (§1)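 Library hairpins on a sequenced MiSeq flow cell carried annealed Cy3 and quencher oligos, and their Cy3 fluorescence was imaged in 50 mM Na-HEPES pH 8.0 with 25 mM NaCl, in 2.5 °C steps up to 60 °C. Signals were normalised to Cy3 before quenching and to control constructs. Melting temperature and folding enthalpy were obtained from bootstrapped two-state fits, combined by inverse-variance weighting across four replicates, and the fitted temperatures were then raised by 9.35 °C to match UV melts.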
# [2] = folding enthalpy; higher = less favourable; fluorescence melt of hairpins on a sequencing array, two-state fit; conditions: sodium 0.088 M
# Summary of the method: as §1
Sequence,Tm [1] [°C],folding enthalpy [2] [kcal/mol]
CGTGGGAAACCACG (((((....))))),58,-34.5
GCGTGCGAAAGCAAACGC ((((((....)))..))),60.2,-29.6
GGAAGCCCGAAAGGGTCC (((..(((....)))))),35.4,-10.8
GTATTGCGAAAGCACTAC (((.(((....))).))),39.4,-21.5
GCGTTCAACGC ((((...)))),56.8,-23.1
GCGACCGAAAGGTGGCGC ((((((....)))..))),66.9,-31.5
GCACTCGAAAGAGCTTGC ((((((....)))..))),36.6,-19.1
GCAGGTACGAAAGTATGC (((..(((....)))))),33.9,-18
GCCCAGCGAAAGCGGTGC ((.(.((....)).).)),53.1,-15.8
GCAACGCGAAAGCCTTGC ((((.((....)).)))),47.9,-21.5
GATCGAACAATCGATC ((((((....)))))),47.4,-31.3
GTGGACGAAAGTCACAC ((((((....))).))),50,-20.9
GATCATCGCATGATC ((((((...)))))),49.6,-31.4
GGGTCAGGAAACCGACCC (((((.(....).))))),52.7,-37.3
GTTGGCGAAAGCCCCAAC ((((((....)))..))),22.5,-6.64
GACCAGAAATGGTC (((((....))))),51.2,-33.2
GTGTATGCGAAAGCACAC (((..(((....)))))),45.4,-22.1
GATCGTTTGAACGATC ((((((....)))))),54.2,-29.1
GTCAGTCGAAAGACGGAC (((.(((....))).))),56.2,-33.3

Sequence,Tm [1] [°C],folding enthalpy [2] [kcal/mol]
GCGTCGCGAAAGCTAGGC ((.(.((....)).).)),36.8,-20.9
GCAAACGAAAGTTAGTGC ((((((....)))..))),32.9,-19.7
GAGCGCGAAAGCGAGCTC ((((((....)))..))),58.3,-20.9
GCATGACCGAAAGGTTGC (((..(((....)))))),41.5,-18.6
GTCAACGGAAACGCTGAC ((((.((....)).)))),46.4,-35.8
GTAGAACGAAAGTTTTAC (((.(((....))).))),40.2,-30.6
GATCAGAGCACTGATC ((((((....)))))),49.3,-36.5
GTTGGCGAAAGCCACAAC ((((((....)))..))),33.8,-8.33
GTATGTCGAAAGACCTAC (((.(((....))).))),39.6,-19.2
GGTCAGGAAACTGACC ((((((....)))))),59.9,-44.5
GTGAATCCGAAAGGACAC (((..(((....)))))),32.8,-20.1
CGGCAGAAATGCCG (((((....))))),64.9,-31.3
GGATGTGCGAAAGCATCC (((..(((....)))))),45.8,-17.6
GCCGTCGAAAGACCCGGC ((((((....)))..))),47.9,-18.3
TCTACGAAAGTAGA (((((....))))),47.8,-16.4
GCCTTGCGAAAGCCCGGC (((..((....))..))),41.8,-23.2
GATCCGATTGCGGATC ((((((....)))))),56.1,-38.4
GCAATAGCGAAAGCTTGC (((..(((....)))))),48.7,-24.7
GTTTCCGGAAACGAAAAC ((((.((....)).)))),38.8,-16.8
